Reference: ChEMBL document CHEMBL4680130, “Substituted 4-phenylthiazoles: Development of potent and selective A, A and dual A/A adenosine receptor antagonists” (Eur J Med Chem, 2020)

Columns and labels:
Adenosine receptor A3 [1] = target: T1, Adenosine receptor A3 (Homo sapiens, UniProt P0DMS8); assay: Displacement of [3H]PSB-11 from human adenosine receptor A3 expressed in CHO cell membranes incubated for 60 mins by radioligand competition assay; parameters: species or system Cell membrane
T1 sequence (P0DMS8 whole entry): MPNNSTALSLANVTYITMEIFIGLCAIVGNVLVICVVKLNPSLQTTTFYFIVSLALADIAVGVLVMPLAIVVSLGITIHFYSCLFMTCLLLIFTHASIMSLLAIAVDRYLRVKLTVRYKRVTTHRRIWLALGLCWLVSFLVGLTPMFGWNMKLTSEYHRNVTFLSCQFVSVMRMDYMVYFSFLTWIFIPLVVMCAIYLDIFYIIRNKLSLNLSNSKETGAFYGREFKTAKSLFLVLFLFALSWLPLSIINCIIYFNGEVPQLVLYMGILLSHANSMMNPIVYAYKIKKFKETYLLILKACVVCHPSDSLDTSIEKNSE

Adenosine receptor A1 [2] = target: T2, Adenosine receptor A1 (Rattus norvegicus, UniProt P25099); assay: Displacement of [3H]CCPA from adenosine receptor A1 in rat brain cortex membranes incubated for 90 mins by radioligand competition assay; assay type: cell membranes, Cell membrane
T2 sequence (P25099 whole entry): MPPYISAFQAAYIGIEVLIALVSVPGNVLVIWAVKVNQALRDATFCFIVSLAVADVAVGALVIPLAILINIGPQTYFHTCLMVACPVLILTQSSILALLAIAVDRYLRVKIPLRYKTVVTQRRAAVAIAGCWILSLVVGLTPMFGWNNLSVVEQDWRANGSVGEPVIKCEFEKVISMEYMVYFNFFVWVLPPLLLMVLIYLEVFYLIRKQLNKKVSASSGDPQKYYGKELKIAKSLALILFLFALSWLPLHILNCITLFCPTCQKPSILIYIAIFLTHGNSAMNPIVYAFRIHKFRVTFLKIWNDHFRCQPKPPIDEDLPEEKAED

[3] = target: Adenosine receptor A2a (Rattus norvegicus) (UniProt P30543); assay: Displacement of [3H]MSX2 from adenosine receptor A2A in rat brain striatum membranes at 0.1 uM incubated for 30 mins by radioligand competition assay relative to control; conditions: Cell membrane
Sequence of Adenosine receptor A2a (Rattus norvegicus) (P30543 whole entry): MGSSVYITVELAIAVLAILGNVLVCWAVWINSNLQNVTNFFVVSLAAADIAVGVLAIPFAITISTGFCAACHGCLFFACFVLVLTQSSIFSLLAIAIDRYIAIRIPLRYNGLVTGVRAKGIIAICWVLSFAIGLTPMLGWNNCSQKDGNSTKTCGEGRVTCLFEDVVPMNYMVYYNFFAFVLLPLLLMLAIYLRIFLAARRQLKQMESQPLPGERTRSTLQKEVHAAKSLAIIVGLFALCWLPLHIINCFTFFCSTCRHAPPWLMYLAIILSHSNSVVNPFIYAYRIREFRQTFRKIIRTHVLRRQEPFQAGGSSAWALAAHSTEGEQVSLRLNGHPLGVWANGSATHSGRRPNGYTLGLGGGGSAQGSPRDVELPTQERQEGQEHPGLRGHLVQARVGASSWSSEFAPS
In short: (§1)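 A2A binding, [3H]MSX-2 1.0 nM. Membranes: rat brain striatum, or HEK293 cells expressing human A2A. Adenosine deaminase preincubation 20 min, then 30 min at rt in 50 mM Tris-HCl pH 7.4 with 2.5% DMSO. Nonspecific binding defined by 50 µM NECA. GF/B filtration, scintillation counting. Single-concentration percent inhibition, ≥3 experiments in duplicate or triplicate.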

Adenosine receptor A1 [4] = target: T3, Adenosine receptor A1 (Homo sapiens, UniProt P30542); assay: Displacement of [3H]CCPA from human adenosine receptor A1 expressed in CHO cell membranes incubated for 90 mins by radioligand competition assay; parameters: species or system Cell membrane
T3 sequence (P30542 whole entry): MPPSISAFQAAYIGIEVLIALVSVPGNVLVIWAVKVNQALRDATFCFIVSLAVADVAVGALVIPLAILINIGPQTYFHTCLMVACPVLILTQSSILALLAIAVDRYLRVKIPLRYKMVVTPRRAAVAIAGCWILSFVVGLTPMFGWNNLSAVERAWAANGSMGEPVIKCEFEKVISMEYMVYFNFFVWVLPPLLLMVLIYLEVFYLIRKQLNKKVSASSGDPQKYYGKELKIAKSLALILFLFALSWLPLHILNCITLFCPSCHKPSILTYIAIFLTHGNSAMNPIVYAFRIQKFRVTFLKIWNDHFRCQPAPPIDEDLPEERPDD

Adenosine receptor A3 [5] = target: T4, Adenosine receptor A3 (Rattus norvegicus, UniProt P28647); assay: Displacement of [3H]NECA from rat adenosine receptor A3 expressed in CHO cell membranes incubated for 60 mins by radioligand competition assay; parameters: species or system Cell membrane
T4 sequence (P28647 whole entry): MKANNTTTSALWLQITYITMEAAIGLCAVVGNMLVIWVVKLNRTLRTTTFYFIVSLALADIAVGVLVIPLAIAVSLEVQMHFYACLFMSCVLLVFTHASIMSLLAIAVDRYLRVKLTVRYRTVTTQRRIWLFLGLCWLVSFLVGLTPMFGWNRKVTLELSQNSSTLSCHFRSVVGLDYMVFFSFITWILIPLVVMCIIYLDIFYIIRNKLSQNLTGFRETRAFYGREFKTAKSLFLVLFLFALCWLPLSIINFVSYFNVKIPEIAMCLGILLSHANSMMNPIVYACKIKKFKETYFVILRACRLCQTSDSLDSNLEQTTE

[6] = target: T5, Adenosine receptor A1 (Rattus norvegicus) (UniProt P25099); assay: Displacement of [3H]CCPA from adenosine receptor A1 in rat brain cortex membranes at 0.1 uM incubated for 90 mins by radioligand competition assay; conditions: Cell membrane
T5 sequence (whole entry): T2 sequence (P25099 whole entry)
In short: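 A1 competition binding with [3H]CCPA, 0.5 nM. Membranes: CHO cells expressing human A1, or rat brain cortex. Membranes preincubated 20 min with adenosine deaminase (2 U/mL per mg protein). Incubation 90 min at rt in 50 mM Tris-HCl pH 7.4 with 2.5% final DMSO. Nonspecific binding defined by 10 µM 2-chloroadenosine. GF/B filtration, scintillation counting.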

Adenosine receptor A2b = target: T6, Adenosine receptor A2b (Homo sapiens, UniProt P29275); assay: Displacement of [3H]PSB-603 from human adenosine receptor A2B expressed in CHO cell membranes incubated for 75 mins by radioligand competition assay; parameters: species or system Cell membrane
T6 sequence (P29275 whole entry): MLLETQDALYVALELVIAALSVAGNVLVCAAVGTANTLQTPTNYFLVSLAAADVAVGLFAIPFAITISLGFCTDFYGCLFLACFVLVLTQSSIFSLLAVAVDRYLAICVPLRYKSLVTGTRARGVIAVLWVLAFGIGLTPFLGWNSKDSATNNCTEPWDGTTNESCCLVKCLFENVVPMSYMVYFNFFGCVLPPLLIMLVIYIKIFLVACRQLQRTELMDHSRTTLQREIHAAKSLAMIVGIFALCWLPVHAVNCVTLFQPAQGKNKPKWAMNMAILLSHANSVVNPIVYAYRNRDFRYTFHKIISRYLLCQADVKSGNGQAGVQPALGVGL

Adenosine receptor A2a [7] = target: T7, Adenosine receptor A2a (Homo sapiens, UniProt P29274); assay: Displacement of [3H]MSX2 from human adenosine receptor A2A expressed in HEK293 cell membranes incubated for 30 mins by radioligand competition assay; parameters: species or system Cell membrane
T7 sequence (P29274 whole entry): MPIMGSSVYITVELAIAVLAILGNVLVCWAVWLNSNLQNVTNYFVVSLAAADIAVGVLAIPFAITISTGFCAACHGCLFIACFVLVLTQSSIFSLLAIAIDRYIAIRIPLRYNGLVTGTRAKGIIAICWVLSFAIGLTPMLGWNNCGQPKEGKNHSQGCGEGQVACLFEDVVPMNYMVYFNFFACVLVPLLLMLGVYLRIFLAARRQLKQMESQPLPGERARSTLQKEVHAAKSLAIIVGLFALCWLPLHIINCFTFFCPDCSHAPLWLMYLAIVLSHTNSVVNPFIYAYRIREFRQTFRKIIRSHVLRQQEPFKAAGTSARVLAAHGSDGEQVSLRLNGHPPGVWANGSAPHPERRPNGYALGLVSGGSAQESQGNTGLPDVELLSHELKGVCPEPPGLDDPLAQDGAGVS

Adenosine receptor A2a [8] = target: Adenosine receptor A2a (Rattus norvegicus, UniProt P30543); assay: Displacement of [3H]MSX2 from adenosine receptor A2A in rat brain striatum membranes incubated for 30 mins by radioligand competition assay; assay type: cell membranes, Cell membrane
Sequence of Adenosine receptor A2a (Rattus norvegicus, UniProt P30543) (P30543 whole entry): as the sequence (P30543 whole entry) above

Adenosine receptor A2a [9] = target: T7, Adenosine receptor A2a; assay: Displacement of [3H]MSX2 from human adenosine receptor A2A expressed in HEK293 cell membranes at 0.1 uM incubated for 30 mins by radioligand competition assay relative to control; conditions: Cell membrane; in short: as §1
[10] = target: T8, Adenosine receptor A2b (Homo sapiens) (UniProt P29275); assay: Displacement of [3H]PSB-603 from human adenosine receptor A2B expressed in CHO cell membranes at 0.1 uM incubated for 75 mins by radioligand competition assay relative to control; conditions: Cell membrane
T8 sequence (whole entry): T6 sequence (P29275 whole entry)
In short: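 CHO membranes expressing human or rat A2B, [3H]PSB-603 0.3 nM. Nonspecific binding defined by 10 µM DPCPX. Preincubated 20 min with adenosine deaminase, then 75 min at rt in Tris-HCl pH 7.4 with 2.5% DMSO. Filters washed with ice-cold 50 mM Tris-HCl containing 0.1% BSA; scintillation counting.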

[11] = in the assay text read “at 1 uM” for “at 0.1 uM”

| Compound | Ki (Adenosine receptor A3 [1]) [nM] | Ki (Adenosine receptor A1 [2]) [nM] | inhibition [3] [%] | Ki (Adenosine receptor A1 [4]) [nM] | Ki (Adenosine receptor A3 [5]) [nM] | inhibition ([6]; filed as antagonist) [%] | Ki (Adenosine receptor A2b) [nM] | Ki (Adenosine receptor A2a [7]) [nM] | Ki (Adenosine receptor A2a [8]) [nM] | inhibition [6] [%] | inhibition (Adenosine receptor A2a [9]; [11]) [%] | inhibition [10] [%] | inhibition (Adenosine receptor A2a [9]; filed as antagonist, in the assay text read “1 uM” for “0.1 uM”) [%] |
| --- | --- | --- | --- | --- | --- | --- | --- | --- | --- | --- | --- | --- | --- |
| Cc1ccc(-n2c(-c3sc(NC(=O)c4ccccc4)nc3-c3ccccc3)nc3ccccc3c2=O)cc1 | 9.05 | > 1000 | 17 | > 1000 | 806 | 23 | > 100 | > 1000 | > 1000 |  |  |  |  |
| Cc1ccc(-n2c(-c3sc(NC(=O)c4ccco4)nc3-c3ccccc3)nc3ccccc3c2=O)cc1 | 25.4 | > 1000 | 6 | > 1000 | 1840 |  | > 100 | > 1000 | > 1000 | 25 | 1 |  |  |
| O=C(Nc1nc(-c2ccccc2)c(-c2nc3ccccc3c(=O)n2-c2ccccc2)s1)c1ccco1 | 129 | > 1000 | 33 | > 1000 |  |  | > 100 | > 1000 | > 1000 | 26 | 5 | 1 |  |
| COc1ccc(C(=O)Nc2nc(-c3ccccc3)c(-c3nc4ccccc4c(=O)n3-c3ccc(OC)cc3)s2)cc1 | 4.63 | > 1000 | 1 | > 1000 | > 10000 |  | > 100 | > 1000 | > 1000 | 17 | 10 |  |  |
| CCCCn1c(=O)c2[nH]c(C34CC5CC(CC3C5)C4)nc2n(CCCO)c1=O | 2300 | 0.124 |  |  | 6500 |  | 187 |  | 552 |  |  |  |  |
| CC[C@@H]1CN2C(=O)N(C)c3nc(-c4cc(Cl)cc(Cl)c4Cl)[nH]c3C2=N1 |  | 805 |  | 1700 |  |  | 30000 | 2700 | 6040 |  |  |  |  |
| COc1ccc(-n2c(-c3sc(NC(=O)c4ccccc4)nc3-c3ccccc3)nc3ccccc3c2=O)cc1 | 8.23 | > 1000 | 17 | > 1000 | 1320 | 10 | > 100 | > 1000 | > 1000 |  | 3 |  |  |
| Cn1c(=O)c2[nH]cnc2n(C)c1=O [THEOPHYLLINE] |  |  |  |  | > 100000 |  |  |  |  |  |  |  |  |
| COc1cc(-c2nc(NC(C)=O)sc2-c2ccncc2)cc(OC)c1OC |  |  |  |  |  |  | 3200 |  |  |  |  |  |  |
| O=C(Nc1nc(-c2ccccc2)c(-c2nc3ccccc3c(=O)n2-c2ccccc2)s1)c1ccccc1 | 111 | > 1000 | 3 | > 1000 |  | 1 | > 100 | > 1000 | > 1000 |  |  |  |  |
| COc1ccc(C(=O)Nc2nc(-c3ccccc3)c(-c3nc4ccccc4c(=O)n3-c3ccccc3)s2)cc1 | 174 | > 1000 | 1 | > 1000 |  | 11 | > 100 | > 1000 | > 1000 |  | 20 |  |  |

The next lines start with the values.

| Ki (Adenosine receptor A3 [1]) [nM] | Ki (Adenosine receptor A1 [2]) [nM] | inhibition [3] [%] | Ki (Adenosine receptor A1 [4]) [nM] | Ki (Adenosine receptor A3 [5]) [nM] | inhibition ([6]; filed as antagonist) [%] | Ki (Adenosine receptor A2b) [nM] | Ki (Adenosine receptor A2a [7]) [nM] | Ki (Adenosine receptor A2a [8]) [nM] | inhibition [6] [%] | inhibition (Adenosine receptor A2a [9]; [11]) [%] | inhibition [10] [%] | inhibition (Adenosine receptor A2a [9]; filed as antagonist, in the assay text read “1 uM” for “0.1 uM”) [%] | Compound |
| --- | --- | --- | --- | --- | --- | --- | --- | --- | --- | --- | --- | --- | --- |
|  |  |  | > 10000 |  |  | > 10000 | 3660 |  |  |  |  |  | CCCOC(=O)c1c(-c2ccccc2)nc(CC)c(C(=O)SCC)c1CCC |
|  |  |  |  | > 10000 |  | 3700 | 108 |  |  |  |  |  | CC[C@@H]1CN2C(=O)N(C)c3nc(-c4ccccc4)[nH]c3C2=N1 |
| 25.4 | 1.47 | 32 | 36.7 | > 1000 |  | > 100 | > 1000 | > 1000 |  |  | 2 | 41 | COc1ccc(C(=O)Nc2nc(-c3ccccc3)c(C(=O)c3ccccc3)s2)cc1 |
| 6.45 | > 1000 |  | > 1000 | 973 |  | > 100 | > 1000 | > 1000 | 25 | 11 | 30 |  | COc1ccc(-n2c(-c3sc(NC(=O)c4ccco4)nc3-c3ccccc3)nc3ccccc3c2=O)cc1 |
| > 1000 | 3.47 |  | 90.8 |  |  | > 100 | 83.6 | 391 |  |  |  |  | O=C(Nc1nc(-c2ccccc2)c(-c2ccccn2)s1)c1ccccc1 |
